Bioassay records as filed in PubChem.
NadD inh: inhibitors of Staphylococcus aureus NadD; 0.78% of 360,000 active; purified NadD enzyme, colorimetric absorbance read-out; inhibition, % at 20 µM; in the data active = inhibition above about 26%
ABHD5-PLIN5 inh: ABHD5-PLIN5 protein interaction inhibition | Q00G26+Q8WTS1 | Split G. princeps luciferase complementation, luminescence, 4 h | inhibition, % at 4 µM | 0.78% of 360,000 active | AID 602281;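 active = inhibition above the mean inhibition across every tested compound plus 3 SD, cut at about 22% in these data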;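 note: 0% = DMSO only wells and the 100% control is not disclosed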
Target sequence (Q00G26 whole entry, looked up): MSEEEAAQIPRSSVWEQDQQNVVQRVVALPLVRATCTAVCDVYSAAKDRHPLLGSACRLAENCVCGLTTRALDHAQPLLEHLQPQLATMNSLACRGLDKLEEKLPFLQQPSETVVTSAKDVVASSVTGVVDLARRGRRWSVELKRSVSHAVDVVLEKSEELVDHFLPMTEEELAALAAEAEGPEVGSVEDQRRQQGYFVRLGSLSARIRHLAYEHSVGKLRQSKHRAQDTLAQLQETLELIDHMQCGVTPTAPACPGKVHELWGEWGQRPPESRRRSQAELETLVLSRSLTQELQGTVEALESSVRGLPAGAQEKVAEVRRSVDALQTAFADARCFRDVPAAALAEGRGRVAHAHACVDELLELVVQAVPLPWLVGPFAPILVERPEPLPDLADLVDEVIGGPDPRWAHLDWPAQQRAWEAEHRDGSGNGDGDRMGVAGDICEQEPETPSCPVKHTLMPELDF
Target sequence (Q8WTS1 whole entry, looked up): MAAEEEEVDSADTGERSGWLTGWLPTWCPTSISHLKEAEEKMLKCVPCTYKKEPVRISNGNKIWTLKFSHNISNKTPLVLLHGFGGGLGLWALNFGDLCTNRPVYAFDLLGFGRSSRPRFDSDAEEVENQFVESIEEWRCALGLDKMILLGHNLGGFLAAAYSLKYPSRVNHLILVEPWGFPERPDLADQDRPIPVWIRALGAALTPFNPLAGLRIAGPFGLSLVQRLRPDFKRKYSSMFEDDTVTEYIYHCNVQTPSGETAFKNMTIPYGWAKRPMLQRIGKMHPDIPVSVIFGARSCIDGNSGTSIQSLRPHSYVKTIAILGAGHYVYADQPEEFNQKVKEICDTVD
XiGFP reactiv: activators of X-chromosome reactivation in mouse fibroblasts; activation, % at 7.58 µM; 0.055% of 360,000 active; XiGFP mouse fibroblasts, % GFP-positive cells imaging, 3 d; cells co-treated with 5-aza-dC sensitizer; scaled so ellipticine positive control = 100%;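 active = mean normalized replicate activation at least 10% and every replicate at or above 10%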;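 note: 0% = median of on-plate neutral control wells and 100% = ellipticine 6 µM median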
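System: 68-5-11 XiGFP fibroblast line; Timing: 3 days compound exposure; Compound dosing: one concentration, pinned; Benchmarks: positive control ellipticine, 6 µM final; Buffer or medium: DMEM containing 5-aza-dC.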
Rpn11 inh: blocks the human proteasome subunit Rpn11 | O00487 | human 26S proteasome, Ub4-pepOG fluorescence polarization; 20S core pre-blocked with epoxomicin | inhibition, % at 20 µM | 0.59% of 360,000 active;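 active = inhibition at 20 µM, scaled to each plate's controls, above about 33%, limit read from the data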
Rin1-Abl PPI inh: inhibitors of human Rin1-Abl protein interaction. P00519+Q13671. TR-FRET Rin1/Abl binding, biochemical. inhibition, % at 7.35 µM. 0.4% of 360,000 active. AID 588664; in the data active = inhibition above about 5%, passing the limit was not always enough
NadD conf: confirmation of Staphylococcus aureus NadD inhibitors; purified S. aureus NadD, colorimetric enzyme assay; 13% of 2,000 active; shares compounds with NadD inh; inhibition, % at 20 µM; AID 624309; in the data active = inhibition mostly above about 42%, no sharp cut-off; inactive = mostly below about 42%
* marks the source's active call; other numbers are inactive results. An excerpt weighted towards active compounds, which were near 1.9% of everything screened.

How did O=C(NCC1CC1)[C@H]1[C@H](CO)[C@H]2Cn3c(ccc(-c4cccnc4)c3=O)[C@@H]1N2C(=O)C1CCCC1 do in these assays?
XiGFP reactiv: 0.1

Results for S=C1Cc2ccccc2N1 ?
NadD inh: 30.7*; ABHD5-PLIN5 inh: 86.2*; XiGFP reactiv: -0.1; Rpn11 inh: 20.6; Rin1-Abl PPI inh: -0.3; NadD conf: 38.9

What do the screens show for `CCCOc1ccc(C(=O)NNC(=S)NC(=O)c2cc(-c3ccc(Cl)cc3)nc3ccccc23)cc1`?
NadD inh: 78.8*; ABHD5-PLIN5 inh: -17.1; Rpn11 inh: 22.3; Rin1-Abl PPI inh: -2.2; NadD conf: 13.7

What do the screens show for `COC(=O)CCCC1=CC2=CC(=O)C(C)(OC(=O)c3cccs3)C(=O)C2=CN1Cc1ccc2c(c1)OCO2` (stereo unspecified)?
NadD inh: 35.6*; ABHD5-PLIN5 inh: -15.2; XiGFP reactiv: -0.3; Rpn11 inh: -18.8; Rin1-Abl PPI inh: 1.6; NadD conf: 27.7

Results for COc1cc(/C=c2\sc3n(c2=O)CCCN=3)ccc1O ?
NadD inh: 8.2; ABHD5-PLIN5 inh: 4.8; Rpn11 inh: 24.5; Rin1-Abl PPI inh: -1.1

How did Cc1ccc(S(=O)(=O)c2nnn3c2nc(N2CCOCC2)c2ccccc23)cc1C do in these assays?
NadD inh: 0.1; ABHD5-PLIN5 inh: 1.5; XiGFP reactiv: 0.1; Rpn11 inh: -2.6; Rin1-Abl PPI inh: 1.7

What do the screens show for `O=C(/C=C/c1ccco1)Oc1cc(Br)cc(/C=N/NC(=O)c2ccccc2O)c1`?
NadD inh: 37.8*; ABHD5-PLIN5 inh: 1.9; XiGFP reactiv: -0.1; Rpn11 inh: 0.8; Rin1-Abl PPI inh: -2.4; NadD conf: 36.4

Results for CCC(=O)N1CC[C@@H]2[C@H]1c1cc(-c3ccccc3F)ccc1N(C)[C@@H]2CO ?
XiGFP reactiv: 0.4

Results for Cc1cc(NC(=O)CSc2nc3c([nH]c4ccccc43)c(=O)n2-c2cccc(C(F)(F)F)c2)no1 ?
NadD inh: 44.5*; ABHD5-PLIN5 inh: -1.6; Rpn11 inh: 0.7; Rin1-Abl PPI inh: -6.2; NadD conf: 4.9

What do the screens show for `CC1CCCCC1NC(=O)COC(=O)c1c2c(nc3ccccc13)/C(=C/c1ccco1)CC2` (stereo unspecified)?
NadD inh: 85.1*; ABHD5-PLIN5 inh: 1.7; XiGFP reactiv: 0.0; Rpn11 inh: 13.3; Rin1-Abl PPI inh: -4.3; NadD conf: 42.4

What do the screens show for `Nc1c(C(=O)NCc2ccco2)c2nc3ccccc3nc2n1CCc1ccc(F)cc1`?
NadD inh: 38.5*; ABHD5-PLIN5 inh: -3.7; Rpn11 inh: 43.3*; Rin1-Abl PPI inh: 15.4*; NadD conf: 4.4

How did O=C(NCCCn1ccnc1)c1ccccc1Cl do in these assays?
NadD inh: -0.5; ABHD5-PLIN5 inh: 2.8; XiGFP reactiv: 0.0; Rpn11 inh: -1.8; Rin1-Abl PPI inh: 1.6

What do the screens show for `O=C(CSC1=NNC(c2ccccn2)S1)Nc1cccc(Cl)c1` (stereo unspecified)?
NadD inh: 19.8; ABHD5-PLIN5 inh: -15.1; XiGFP reactiv: -0.1; Rpn11 inh: 25.5; Rin1-Abl PPI inh: 2.8

Results for N=c1c(S(=O)(=O)c2ccc(Br)cc2)cc2c(=O)n3ccccc3nc2n1Cc1ccccc1 ?
NadD inh: 31.6*; ABHD5-PLIN5 inh: 2.5; XiGFP reactiv: 0.4; Rpn11 inh: -12.6; Rin1-Abl PPI inh: 2.2; NadD conf: 29.5

Results for Cc1ccc(-c2cc(-c3ccccc3)nc(Cl)n2)cc1 ?
NadD inh: -0.4; ABHD5-PLIN5 inh: -2.9; Rpn11 inh: 1.9; Rin1-Abl PPI inh: 1.3

What do the screens show for `COCC(=O)N1CC2(CCN(C(=O)CN3CCOCC3)CC2)c2c([nH]c3cc(OC)ccc23)[C@@H]1CO`?
XiGFP reactiv: 0.3

What do the screens show for `COc1ccc(CN(C)C[C@H]2Oc3ccc(NC(=O)C4CC4)cc3CC(=O)N([C@H](C)CO)C[C@H]2C)cc1`?
XiGFP reactiv: 0.2
